Calls of active or inactive are those of the source. No cut-off for these calls is given here.
Experiments:
[1] = Aqueous solubility of the compound in phosphate buffer at pH 7.4 incubated for 24 hrs by LC/MS/MS method; assay type: physicochemical
[2] = Intrinsic clearance in human liver microsomes; assay type: ADME; conditions: read-out: CLH
[3] = Intrinsic clearance in rat hepatocyte assessed per 10^6 cells; assay type: ADME, cell-based; conditions: hepatocytes, read-out: CLH
[4] = target: Voltage-gated inwardly rectifying potassium channel KCNH2 (Homo sapiens, UniProt Q12809); test: Inhibition of human ERG expressed in CHO cells by patch clamp assay; assay type: cell-based
[5] = target: Homeodomain-interacting protein kinase 1 (Homo sapiens) (UniProt Q86Z02); test: Inhibition of Hipk1 (unknown origin) at 0.1 uM by quantitative PCR
In short: (§1)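 Single-concentration screen at 0.1 μM, run as part of a selectivity panel of 402 kinases.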

[6] = target: Homeodomain-interacting protein kinase 3 (Homo sapiens) (UniProt Q9H422); test: Inhibition of Hipk3 (unknown origin) at 0.1 uM by quantitative PCR; in short: as §1
[7] = target: Homeodomain-interacting protein kinase 4 (Homo sapiens) (UniProt Q8NE63); test: Inhibition of Hipk4 (unknown origin) at 0.1 uM by quantitative PCR; in short: as §1
[8] = target: Dual specificity tyrosine-phosphorylation-regulated kinase 1A (Homo sapiens) (UniProt Q13627); test: Inhibition of Dyrk1a (unknown origin) at 0.1 uM by quantitative PCR; in short: as §1
[9] = target: Dual specificity tyrosine-phosphorylation-regulated kinase 1B (Homo sapiens) (UniProt Q9Y463); test: Inhibition of Dyrk1b (unknown origin) 0.1 uM by quantitative PCR; in short: as §1
[10] = target: Dual specificity tyrosine-phosphorylation-regulated kinase 3 (Homo sapiens) (UniProt O43781); test: Inhibition of Dyrk3 (unknown origin) at 0.1 uM by quantitative PCR; in short: as §1
[11] = target: Dual specificity tyrosine-phosphorylation-regulated kinase 4 (Homo sapiens) (UniProt Q9NR20); test: Inhibition of Dyrk4 (unknown origin) at 0.1 uM by quantitative PCR; in short: as §1
[12] = target: Death-associated protein kinase 2 (Homo sapiens) (UniProt Q9UIK4); test: Inhibition of Dapk2 (unknown origin) at 0.1 uM by quantitative PCR; in short: as §1
[13] = target: Death-associated protein kinase 3 (Homo sapiens) (UniProt O43293); test: Inhibition of Dapk3 (unknown origin) at 0.1 uM by quantitative PCR; in short: as §1
[14] = Antiproliferative activity against human […] cells after 72 hrs by alamar blue assay; assay type: functional; conditions: HCT-116, 72 h
[15] = Antiproliferative activity against human DLD1 cells after 72 hrs by alamar blue assay; assay type: functional; conditions: DLD-1, 72 h
[16] = Antiproliferative activity against human SW620 cells after 72 hrs by alamar blue assay; assay type: functional; conditions: SW-620, 72 h
Mus musculus [17] = test: In vivo inhibition of AKT phosphorylation in human SW620 cells xenografted in iv dosed Ncr nu/nu mouse after 48 hrs by Western blot analysis; assay type: functional, organism-based; conditions: SW-620
In short: (§2)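 SW620 (APC mutant) xenograft mice dosed IV at 10 or 30 mg/kg; pAKT S129 and active β-catenin measured by Western blot of tumor lysates, one lane per vehicle- or compound-treated animal.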

Mus musculus [18] = test: In vivo inhibition of active beta-catenin phosphorylation at Ser37 or Thr41 in human SW620 cells xenografted in iv dosed Ncr nu/nu mouse after 48 hrs by Western blot analysis; assay type: functional, organism-based; conditions: SW-620; in short: as §2
Mus musculus [19] = test: In vivo inhibition of Wnt-associated Tcf4-luciferase gene transcription in human DLD1 cells xenografted in Ncr nu/nu mouse at 10 mg/kg, iv measured at 8 hrs; assay type: functional; conditions: DLD-1, iv
Mus musculus [20] = test: In vivo inhibition of AKT phosphorylation at S129 in human DLD1 cells xenografted in Ncr nu/nu mouse at 10 mg/kg, iv measured up to 24 hrs; assay type: functional, organism-based; conditions: DLD-1
In short: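 DLD-1 TOPflash xenograft mice given a single 10 mg/kg IV dose; tumor AKT Ser129 phosphorylation assessed out to 24 h.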

[21] = Antitumor activity against human HCT116 cells harboring beta-catenin mutation xenografted in Ncr nu/nu mouse at 30 mg/kg, ip administered as bolus dose for once in every week for 3 weeks; assay type: functional; conditions: HCT-116, ip, 504 h, read-out: TGI
In short: (§3)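 Mouse xenografts (HCT-116 β-catenin mutant; SW620 APC mutant) dosed at 30 mg/kg weekly for 3 cycles; efficacy expressed as % tumor growth inhibition.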

[22] = Antitumor activity against human SW620 cells harboring APC mutation xenografted in Ncr nu/nu mouse at 30 mg/kg, ip administered as bolus dose for once in every week for 3 weeks; assay type: functional; conditions: SW-620, ip, 504 h, read-out: TGI; in short: as §3
HCT-116 = test: Antitumor activity against human HCT116 cells harboring beta-catenin mutation xenografted in ip dosed Ncr nu/nu mouse administered as bolus dose for once in every week for 3 weeks; assay type: functional, organism-based
SW-620 = test: Antitumor activity against human SW620 cells harboring APC mutation xenografted in ip dosed Ncr nu/nu mouse administered as bolus dose for once in every week for 3 weeks; assay type: functional, organism-based
Mus musculus [23] = test: Toxicity in ip dosed Ncr nu/nu mouse xenografted with human HCT-116 cells harboring beta-catenin mutation assessed as reversible body weight loss measured on day 25; assay type: organism-based; conditions: in vivo
Mus musculus [24] = test: Toxicity in Ncr nu/nu mouse xenografted with human SW620 cells harboring APC mutation assessed as reduction in body weight at 30 mg/kg, ip measured on day 25; assay type: organism-based, SW-620; parameters: scale not given: the % may be the effect or the level left; conditions: in vivo
In short: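 SW620 (APC mutant) xenograft mice dosed weekly for 3 cycles; body weight change in treated animals recorded on day 25 as mean % change.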

Mus musculus [25] = test: Toxicity in ip dosed Ncr nu/nu mouse xenografted with human SW620 cells harboring APC mutation assessed as reversible body weight loss measured on day 25; assay type: organism-based, SW-620; conditions: in vivo
[26] = Fraction unbound in human plasma at 10 uM by equilibrium dialysis method; assay type: ADME, cell-free
[27] = target: Bone morphogenetic protein receptor type-1B (Homo sapiens) (UniProt O00238); test: Inhibition of BMPR1b (unknown origin) at 0.1 uM by quantitative PCR
L-Wnt3a = test: Inhibition of CK2 in mouse L-Wnt3a cells assessed as depletion of active form of beta-catenin after 1 hr by Western blot method; assay type: cell-based
Plasma = test: Drug uptake in Ncr nu/nu mouse plasma xenografted with human DLD1 cells at 10 mg/kg, iv measured up to 24 hrs; assay type: ADME, organism-based, DLD-1; conditions: in vivo
In short: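 Single 10 mg/kg IV dose in DLD-1 TOPflash xenograft mice; plasma drug concentration followed to 24 h.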

[28] = Inhibition of CK2 in mouse L-Wnt3a cells assessed as suppression of Wnt3a-mediated L S/L Super TOPFlash reporter gene transcription after 24 hrs; conditions: L Wnt-3A
[29] = target: Homeodomain-interacting protein kinase 2 (Homo sapiens) (UniProt Q9H2X6); conditions: 0.1 uM
[30] = target: T1, Casein kinase II subunit alpha (Homo sapiens, UniProt P68400); test: Binding affinity to His-tagged recombinant human CK2alpha (6 to 335 residues) after 50 to 116.7 mins by surface plasmon resonance assay
Rattus norvegicus = test: AUC in rat at 10 mg/kg, po; assay type: ADME, organism-based; conditions: in vivo
Hepatocyte = test: Drug metabolism in rat hepatocytes assessed as oxidative demethylated metabolite formation; assay type: ADME, cell-based
Liver microsome [31] = test: Drug metabolism in rat liver microsomes in presence of ABT; assay type: ADME
In short: (§4)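 Metabolite formation studied in rat and human liver microsome incubations with ABT present, to probe oxidative clearance.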

Liver microsome [32] = test: Drug metabolism in human liver microsomes in presence of ABT; assay type: ADME; in short: as §4
[33] = target: T1, Casein kinase II subunit alpha; test: Inhibition of full length N-terminal 6xHis-tagged recombinant human CK2alpha expressed in fall armyworm Sf21 cells using BODIPY-FL-RRRDDDSDDD-CONH2 as substrate after 90 mins by mobility shift assay
Casein kinase II = Casein kinase II (Homo sapiens, UniProt P19784+P67870+P68400); test: Inhibition of CK2 in human DLD1 HA-myr-AKT1 cells assessed as suppression of AKTser129 phosphorylation after 3 to 24 hrs by Western blot analysis
Sequence of Casein kinase II (P67870 whole entry): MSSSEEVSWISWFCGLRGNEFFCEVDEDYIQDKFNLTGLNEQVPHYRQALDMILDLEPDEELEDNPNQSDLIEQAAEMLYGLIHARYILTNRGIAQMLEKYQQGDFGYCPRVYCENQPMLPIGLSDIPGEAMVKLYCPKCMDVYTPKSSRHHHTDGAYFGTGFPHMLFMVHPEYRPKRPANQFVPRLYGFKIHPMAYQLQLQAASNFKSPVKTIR
Sequence of Casein kinase II (P68400 whole entry): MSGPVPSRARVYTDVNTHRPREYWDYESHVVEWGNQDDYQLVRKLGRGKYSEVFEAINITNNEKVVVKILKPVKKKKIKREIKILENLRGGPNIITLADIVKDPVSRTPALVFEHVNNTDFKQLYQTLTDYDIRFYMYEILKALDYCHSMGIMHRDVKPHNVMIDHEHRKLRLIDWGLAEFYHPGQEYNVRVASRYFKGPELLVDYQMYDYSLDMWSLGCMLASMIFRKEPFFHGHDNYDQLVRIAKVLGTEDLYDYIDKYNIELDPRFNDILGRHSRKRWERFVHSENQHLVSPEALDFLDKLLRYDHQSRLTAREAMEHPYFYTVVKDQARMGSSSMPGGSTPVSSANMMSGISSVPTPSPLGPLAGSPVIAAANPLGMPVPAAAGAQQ
Sequence of Casein kinase II (P19784 whole entry): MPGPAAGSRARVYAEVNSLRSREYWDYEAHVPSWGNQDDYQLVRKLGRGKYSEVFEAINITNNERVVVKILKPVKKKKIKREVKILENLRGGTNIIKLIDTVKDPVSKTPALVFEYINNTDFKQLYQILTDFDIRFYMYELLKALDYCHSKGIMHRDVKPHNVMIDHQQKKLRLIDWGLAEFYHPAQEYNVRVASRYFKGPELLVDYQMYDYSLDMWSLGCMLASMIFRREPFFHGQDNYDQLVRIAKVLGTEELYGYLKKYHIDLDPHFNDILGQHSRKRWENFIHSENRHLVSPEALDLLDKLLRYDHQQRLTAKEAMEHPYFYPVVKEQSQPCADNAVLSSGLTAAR

T1 sequence (P68400 whole entry, the tested form may be a part): as the sequence (P68400 whole entry) above
Sequence of Voltage-gated inwardly rectifying potassium channel KCNH2 (Q12809 whole entry): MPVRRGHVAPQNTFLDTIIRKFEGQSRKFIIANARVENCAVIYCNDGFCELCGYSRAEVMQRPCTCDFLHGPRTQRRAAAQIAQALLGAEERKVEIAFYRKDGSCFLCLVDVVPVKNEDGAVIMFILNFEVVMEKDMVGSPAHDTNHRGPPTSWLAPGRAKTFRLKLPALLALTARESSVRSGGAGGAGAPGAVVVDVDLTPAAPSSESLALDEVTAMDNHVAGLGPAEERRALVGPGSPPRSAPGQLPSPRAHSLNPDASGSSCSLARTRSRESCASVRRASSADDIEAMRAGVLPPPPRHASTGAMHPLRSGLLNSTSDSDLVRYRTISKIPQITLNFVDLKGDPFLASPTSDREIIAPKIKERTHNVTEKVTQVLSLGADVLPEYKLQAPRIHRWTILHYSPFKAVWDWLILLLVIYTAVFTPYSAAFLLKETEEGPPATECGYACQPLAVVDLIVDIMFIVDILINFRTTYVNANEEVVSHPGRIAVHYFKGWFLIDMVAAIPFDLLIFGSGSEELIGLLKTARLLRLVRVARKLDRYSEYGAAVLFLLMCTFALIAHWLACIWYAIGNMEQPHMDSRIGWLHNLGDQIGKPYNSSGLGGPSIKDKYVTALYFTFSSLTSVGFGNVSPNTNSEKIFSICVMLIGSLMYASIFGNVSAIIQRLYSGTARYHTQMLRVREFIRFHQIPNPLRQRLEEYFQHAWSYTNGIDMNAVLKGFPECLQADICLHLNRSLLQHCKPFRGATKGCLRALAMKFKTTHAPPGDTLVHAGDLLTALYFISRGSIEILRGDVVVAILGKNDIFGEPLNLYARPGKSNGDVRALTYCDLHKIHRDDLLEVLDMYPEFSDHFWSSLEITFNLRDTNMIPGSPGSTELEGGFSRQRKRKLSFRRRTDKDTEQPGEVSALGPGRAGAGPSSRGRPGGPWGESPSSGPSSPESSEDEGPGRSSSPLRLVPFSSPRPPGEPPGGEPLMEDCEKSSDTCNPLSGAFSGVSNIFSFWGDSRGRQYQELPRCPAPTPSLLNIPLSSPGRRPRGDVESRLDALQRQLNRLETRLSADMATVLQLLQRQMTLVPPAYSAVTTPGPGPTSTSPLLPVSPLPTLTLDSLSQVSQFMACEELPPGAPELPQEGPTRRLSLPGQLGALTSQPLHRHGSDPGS
Sequence of Homeodomain-interacting protein kinase 2 (Homo sapiens) (Q9H2X6 whole entry, looked up, the tested form may be a part): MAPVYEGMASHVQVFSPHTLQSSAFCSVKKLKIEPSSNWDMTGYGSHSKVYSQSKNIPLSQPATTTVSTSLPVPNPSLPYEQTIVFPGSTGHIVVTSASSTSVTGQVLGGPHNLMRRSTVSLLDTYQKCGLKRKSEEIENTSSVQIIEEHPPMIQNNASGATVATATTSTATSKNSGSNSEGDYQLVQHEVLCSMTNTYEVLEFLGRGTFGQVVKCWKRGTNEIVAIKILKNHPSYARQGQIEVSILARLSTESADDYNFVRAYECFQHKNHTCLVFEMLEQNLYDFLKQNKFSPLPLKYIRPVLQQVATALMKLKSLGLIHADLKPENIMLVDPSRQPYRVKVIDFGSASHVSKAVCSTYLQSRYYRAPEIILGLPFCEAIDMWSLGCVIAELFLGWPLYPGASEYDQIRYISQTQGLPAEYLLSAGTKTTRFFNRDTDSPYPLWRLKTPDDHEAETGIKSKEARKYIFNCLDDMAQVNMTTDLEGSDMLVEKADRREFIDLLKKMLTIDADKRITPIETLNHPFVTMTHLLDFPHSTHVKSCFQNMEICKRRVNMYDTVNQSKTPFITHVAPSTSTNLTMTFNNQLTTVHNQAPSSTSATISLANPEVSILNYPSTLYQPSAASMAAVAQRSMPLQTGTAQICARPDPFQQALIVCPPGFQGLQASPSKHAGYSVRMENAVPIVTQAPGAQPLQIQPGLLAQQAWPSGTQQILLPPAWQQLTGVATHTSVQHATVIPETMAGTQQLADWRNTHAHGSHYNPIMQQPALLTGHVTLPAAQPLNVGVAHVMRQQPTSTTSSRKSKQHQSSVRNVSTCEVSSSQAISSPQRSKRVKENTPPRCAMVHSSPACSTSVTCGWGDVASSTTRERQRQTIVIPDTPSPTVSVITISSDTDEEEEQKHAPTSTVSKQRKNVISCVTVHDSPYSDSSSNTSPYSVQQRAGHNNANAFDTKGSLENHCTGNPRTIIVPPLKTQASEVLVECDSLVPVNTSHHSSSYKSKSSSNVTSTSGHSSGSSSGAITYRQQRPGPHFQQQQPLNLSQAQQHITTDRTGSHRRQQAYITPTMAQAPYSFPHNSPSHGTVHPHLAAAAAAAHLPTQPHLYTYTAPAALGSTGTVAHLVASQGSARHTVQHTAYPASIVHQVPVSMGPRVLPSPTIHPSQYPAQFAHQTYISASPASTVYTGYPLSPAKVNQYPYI
Sequence of Homeodomain-interacting protein kinase 1 (Homo sapiens) (Q86Z02 whole entry, looked up): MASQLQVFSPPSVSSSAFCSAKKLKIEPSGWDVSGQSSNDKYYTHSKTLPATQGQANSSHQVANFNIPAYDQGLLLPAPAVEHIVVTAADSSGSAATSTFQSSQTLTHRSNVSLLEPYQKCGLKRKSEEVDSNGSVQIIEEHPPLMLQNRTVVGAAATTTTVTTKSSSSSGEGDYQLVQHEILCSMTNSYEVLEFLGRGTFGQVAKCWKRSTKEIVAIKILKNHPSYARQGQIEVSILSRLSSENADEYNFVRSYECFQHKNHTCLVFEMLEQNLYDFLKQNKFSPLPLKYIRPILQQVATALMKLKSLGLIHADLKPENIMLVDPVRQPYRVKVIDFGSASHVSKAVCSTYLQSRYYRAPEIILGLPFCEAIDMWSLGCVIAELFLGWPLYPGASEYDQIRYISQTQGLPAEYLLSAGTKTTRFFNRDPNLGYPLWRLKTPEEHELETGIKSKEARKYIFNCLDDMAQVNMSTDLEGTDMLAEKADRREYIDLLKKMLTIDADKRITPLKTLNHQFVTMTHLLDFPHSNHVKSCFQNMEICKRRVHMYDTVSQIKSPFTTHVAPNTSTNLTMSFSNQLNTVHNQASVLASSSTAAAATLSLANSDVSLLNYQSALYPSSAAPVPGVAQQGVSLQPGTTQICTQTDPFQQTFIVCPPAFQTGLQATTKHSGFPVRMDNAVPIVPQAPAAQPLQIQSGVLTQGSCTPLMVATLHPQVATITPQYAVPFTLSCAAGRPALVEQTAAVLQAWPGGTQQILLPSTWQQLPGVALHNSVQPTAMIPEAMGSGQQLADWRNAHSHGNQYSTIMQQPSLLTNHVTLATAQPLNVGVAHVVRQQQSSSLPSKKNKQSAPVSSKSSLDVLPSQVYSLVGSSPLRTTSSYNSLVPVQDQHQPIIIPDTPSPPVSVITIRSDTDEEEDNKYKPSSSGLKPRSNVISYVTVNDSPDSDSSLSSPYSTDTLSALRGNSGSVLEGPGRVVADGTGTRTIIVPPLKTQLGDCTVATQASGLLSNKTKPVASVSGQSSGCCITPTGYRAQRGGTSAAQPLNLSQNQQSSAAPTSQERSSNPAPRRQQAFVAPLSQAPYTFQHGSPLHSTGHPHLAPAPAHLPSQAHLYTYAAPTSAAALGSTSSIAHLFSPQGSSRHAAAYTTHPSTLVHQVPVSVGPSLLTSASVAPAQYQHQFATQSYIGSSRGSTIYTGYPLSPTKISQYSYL
Sequence of Death-associated protein kinase 2 (Homo sapiens) (Q9UIK4 whole entry, looked up): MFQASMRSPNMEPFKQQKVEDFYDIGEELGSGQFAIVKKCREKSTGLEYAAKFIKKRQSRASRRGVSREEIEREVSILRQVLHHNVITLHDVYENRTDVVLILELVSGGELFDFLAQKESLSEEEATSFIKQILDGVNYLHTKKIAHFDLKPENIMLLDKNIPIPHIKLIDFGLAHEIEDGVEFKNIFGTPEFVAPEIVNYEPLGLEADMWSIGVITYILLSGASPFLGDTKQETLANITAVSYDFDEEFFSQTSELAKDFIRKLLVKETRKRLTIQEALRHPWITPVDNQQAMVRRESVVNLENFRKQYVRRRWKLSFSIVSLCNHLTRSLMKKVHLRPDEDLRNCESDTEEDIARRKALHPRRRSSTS

With CC(=O)Nc1cc(Nc2cc(NC3CC3)n3ncc(C#N)c3n2)ccc1N(C)CCN the solubility at 24 h [1] was > 1000 µM, the microsomal CLint [2] was 7 µL/min/mg and the hepatocyte CLint [3] was 8 µL/min/1e6 cells. The IC50 [4] was > 100000 nM, the inhibition [5] was > 50% and the inhibition [6] was > 50%. For the same compound, the inhibition [7] was > 50%, the inhibition [8] was > 50% and the inhibition [9] was > 50%. The inhibition [10] was > 50%, the inhibition [11] was > 50% and the inhibition [12] was > 50%. The inhibition [13] was > 50%, the GI50 [14] was 10 nM and the GI50 [15] was 50 nM. The GI50 [16] was 5 nM, the inhibition (Mus musculus [17]) was “Dose-dependent effect” and the inhibition (Mus musculus [18]) was “Dose-dependent effect”. The inhibition in vivo at 10 mg/kg (Mus musculus [19]) was 40%, the inhibition (Mus musculus [20]) was “Active” and the inhibition in vivo at 30 mg/kg [21] was 94%. For the same compound, the inhibition in vivo at 30 mg/kg [22] was 74%, the TGI (HCT-116) was “Dose-dependent effect” and the TGI (SW-620) was “Dose-dependent effect”. The Activity (Mus musculus [23]) was “Dose-dependent effect”, the Activity (Mus musculus [24]) was 6.8% and the Activity (Mus musculus [25]) was “Dose-dependent effect”. For the same compound, the fraction unbound at 10 µM [26] was 0.39, the inhibition [27] was 74% and the inhibition (L-Wnt3a) was “Dose-dependent effect”. For the same compound, the Drug uptake (Plasma) was “Not Active”, the IC50 [28] was 43 nM and the inhibition [29] was > 50%.
For CC(=O)Nc1cc(Nc2cc(NC3CC3)n3ncc(C#N)c3n2)ccc1N(C)CCN(C)C, the solubility at 24 h [1] was > 1000 µM, the microsomal CLint [2] was 9 µL/min/mg and the hepatocyte CLint [3] was 32 µL/min/1e6 cells. It also gave an IC50 [4] of 4000 nM, a Kd [30] of 0.0482 nM and a GI50 [14] of 30 nM. For the same compound, the GI50 [15] was 80 nM, the GI50 [16] was 30 nM and the AUC (Rattus norvegicus) was 0.36 µM·h. The fraction unbound at 10 µM [26] was 0.26, the Drug metabolism (Hepatocyte) was “metabolite_detected” and the Drug metabolism (Liver microsome [31]) was “metabolite_notdetected”. The Drug metabolism (Liver microsome [32]) was “metabolite_notdetected”, the IC50 [28] was 75 nM and the IC50 [33] was < 3 nM. The IC50 (Casein kinase II) was 1 nM.
